We go through 17 molecules from ChEMBL document CHEMBL1139452, “Synthesis and structure-activity relationships of 5,6,7,8-tetrahydro-4H-thieno[3,2-b]azepine derivatives: novel arginine vasopressin antagonists” (J Med Chem, 2004).

Where only a bound is given, the exact number is not on record here.

For test [1], the system named is Rattus norvegicus. The test is described as follows: Antagonistic effect against AVP-induced hypertension in rats after intravenous administration. In kind it is functional. Conditions: read-out: ID50 (the source's name). An outline of the steps:
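Male Sprague Dawley rats (250–350 g) under urethane anaesthesia (1.3 g/kg ip), with femoral artery and vein catheters, held at 37 °C. Compound or vehicle given iv (1 mL/kg) 2 min before AVP 30 mU/kg iv. ID50 is the dose inhibiting the maximal pressor response by 50%; n = 3, mean ± SEM.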

The subject of test [2] is Rattus norvegicus. The test is described as follows: Diuretic effect was determined after peroral administration at a dose of 10 mg/kg in rats. In kind it is functional, Urine. Conditions: route oral. The gist of the method: (§1)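 Male Sprague Dawley rats (250–350 g) fasted 16–20 h, some also without water for 16–20 h. Compound or vehicle given orally. Spontaneously voided urine collected over 4 h in metabolic cages and reported as mL/4 h; n = 3, mean ± SEM.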

The target of test [3] is Vasopressin V2 receptor (Homo sapiens, UniProt P30518). The test is described as follows: Inhibitory activity against human recombinant arginine vasopressin V2 receptor using [3H]AVP as radioligand in CHO cells. The test is classed as cell-based. An outline of the steps: (§2)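 Competition binding on plasma membrane preparations, with [3H]AVP (80 Ci/mmol, 1–2 nM) and graded test compound, in 100 mM Tris-HCl pH 7.5, 5 mM MgCl2, 1 mM EDTA, 0.1% BSA, ≤1% final DMSO. Incubated 20 min at 37 °C, stopped with ice-cold Tris pH 8.0, filtered on GF/B. Nonspecific binding: 1 μM AVP. IC50 by regression of displacement curves; n = 3, mean ± SEM.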
Sequence of Vasopressin V2 receptor (Homo sapiens, UniProt P30518) (P30518 whole entry): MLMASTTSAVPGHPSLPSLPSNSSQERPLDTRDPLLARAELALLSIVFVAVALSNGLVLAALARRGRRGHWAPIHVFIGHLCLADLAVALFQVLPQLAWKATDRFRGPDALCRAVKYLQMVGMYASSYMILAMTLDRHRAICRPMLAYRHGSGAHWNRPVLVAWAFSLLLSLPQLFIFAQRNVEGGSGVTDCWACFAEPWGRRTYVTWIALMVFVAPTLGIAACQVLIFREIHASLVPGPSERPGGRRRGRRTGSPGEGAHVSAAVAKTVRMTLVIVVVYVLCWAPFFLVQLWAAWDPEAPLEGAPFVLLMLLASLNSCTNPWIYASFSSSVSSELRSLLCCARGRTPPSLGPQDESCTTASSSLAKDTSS

For test [4], the target named is Vasopressin V2 receptor (Rattus norvegicus, UniProt Q00788). The test can be described thus: Inhibitory activity against arginine vasopressin V2 receptor using [3H]AVP as radioligand in rat […] medulla. The test is classed as tissue-based. An outline of the steps:
as §2

Test [5] has as its target Vasopressin V1 receptor (Homo sapiens, UniProt P37288+P47901). The test is described as follows: Inhibitory activity against arginine vasopressin V1 receptor using [3H]AVP as radioligand in human platelet. The gist of the method:
as §2

The target of test [6] is Vasopressin V1 receptor (Rattus norvegicus, UniProt P48974+P30560). The test can be described thus: Inhibitory activity against arginine vasopressin V1 receptor using [3H]AVP as radioligand in rat liver. The gist of the method: as §2
Test [7] has as its system Rattus norvegicus. The test can be described thus: Diuretic effect was determined after peroral administration at a dose of 30 mg/kg in rats. In kind it is functional, Urine. As to conditions: route oral. The gist of the method:
as §1

Sequence of Vasopressin V2 receptor (Rattus norvegicus, UniProt Q00788) (Q00788 whole entry): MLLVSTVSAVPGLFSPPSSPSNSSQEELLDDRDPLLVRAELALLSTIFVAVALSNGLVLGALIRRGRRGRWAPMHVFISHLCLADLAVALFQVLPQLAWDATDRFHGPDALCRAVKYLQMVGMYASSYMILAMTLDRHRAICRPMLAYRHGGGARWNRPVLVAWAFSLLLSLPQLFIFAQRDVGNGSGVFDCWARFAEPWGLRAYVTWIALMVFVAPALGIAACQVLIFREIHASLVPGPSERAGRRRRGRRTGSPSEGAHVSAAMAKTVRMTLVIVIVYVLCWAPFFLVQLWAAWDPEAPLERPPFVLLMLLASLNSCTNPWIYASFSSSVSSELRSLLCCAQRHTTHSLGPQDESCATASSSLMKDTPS

One may read the IC50 as the concentration that inhibits the measured activity by half. On to `O=C(Nc1ccc(C(=O)N2CCCN(Cc3cccnc3)c3sccc32)cc1)c1ccccc1-c1ccccc1`, for which, in the test on Rattus norvegicus [1], the ED50 is 0.14 mg/kg. The Urine volume in the test with Rattus norvegicus [2] was determined as 1.2 ml 4hr-1. In addition, the IC50 at Vasopressin V2 receptor [3] was determined as 60 nM; at Vasopressin V2 receptor [4], 30 nM; at Vasopressin V1 receptor [5], 700 nM; at Vasopressin V1 receptor [6], 500 nM.
Take `COc1cc(C(=O)N2CCCC(N(C)C)c3sccc32)ccc1NC(=O)c1ccccc1-c1ccccc1` (stereo not given): the ED50 with Rattus norvegicus [1] was greater than 0.3 mg/kg. In addition, the Urine volume with Rattus norvegicus [2] is 9.3 ml 4hr-1; in the test with Rattus norvegicus [7], 12 ml 4hr-1. The half-maximal inhibitory concentration (IC50) was determined as 20 nM on Vasopressin V2 receptor [3], 10 nM at Vasopressin V2 receptor [4], 3000 nM at Vasopressin V1 receptor [5] and 2000 nM at Vasopressin V1 receptor [6].
Turning to `O=C(Nc1ccc(C(=O)N2CCCN(CCN3CCCC3)c3sccc32)cc1)c1ccccc1-c1ccccc1`, in the test with Rattus norvegicus [1], the ED50 was greater than 0.3 mg/kg. In the test on Rattus norvegicus [2], the Urine volume worked out at 6.3 ml 4hr-1. The half-maximal inhibitory concentration (IC50) at Vasopressin V2 receptor [3] was 200 nM; at Vasopressin V2 receptor [4], 10 nM; at Vasopressin V1 receptor [5] it was 800 nM; on Vasopressin V1 receptor [6] it was 200 nM.
As for `CN(C)CCN(C)CCCCOc1cc(C(=O)N2CCCCc3sccc32)ccc1NC(=O)c1ccccc1-c1ccccc1`, in the test with Rattus norvegicus [1], the ED50 is 0.02 mg/kg. The molecule also yielded a Urine volume in the test with Rattus norvegicus [2] of 10.2 ml 4hr-1. Further, the IC50 was 80 nM on Vasopressin V2 receptor [3], 8 nM on Vasopressin V2 receptor [4], 5 nM on Vasopressin V1 receptor [5] and 20 nM on Vasopressin V1 receptor [6].
Consider `CN1CCN(CCN2CCCN(C(=O)c3ccc(NC(=O)c4ccccc4-c4ccccc4)cc3)c3ccsc32)CC1`, for which the ED50 in the test on Rattus norvegicus [1] is greater than 0.3 mg/kg. Further, in the test with Rattus norvegicus [2], the Urine volume came out at 7.4 ml 4hr-1. In addition, the IC50 at Vasopressin V2 receptor [3] came to 50 nM; at Vasopressin V2 receptor [4], 10 nM; on Vasopressin V1 receptor [5], 1000 nM; on Vasopressin V1 receptor [6], 200 nM.
`CN(C)C1CCN(C(=O)COc2cc(C(=O)N3CCCCc4sccc43)ccc2NC(=O)c2ccccc2-c2ccccc2)CC1`: the ED50 in the test with Rattus norvegicus [1] amounted to 0.02 mg/kg. The Urine volume in the test with Rattus norvegicus [2] turned out to be 15 ml 4hr-1. Moreover, the IC50 on Vasopressin V2 receptor [3] stood at 8 nM; at Vasopressin V2 receptor [4], 4 nM; at Vasopressin V1 receptor [5] it was 50 nM; on Vasopressin V1 receptor [6], 20 nM.
`O=C(Nc1ccc(C(=O)N2CCCN(Cc3ccccc3)c3sccc32)cc1)c1ccccc1-c1ccccc1`: the ED50 in the test on Rattus norvegicus [1] was greater than 0.3 mg/kg. Moreover, the IC50 at Vasopressin V2 receptor [3] is 80 nM; on Vasopressin V2 receptor [4], 70 nM; on Vasopressin V1 receptor [5], 400 nM; at Vasopressin V1 receptor [6], 500 nM.
With `CN1CCCN(CC(=O)N2CCCN(C(=O)c3ccc(NC(=O)c4ccccc4-c4ccccc4)cc3)c3ccsc32)CC1`, the IC50 was greater than 10000 nM on Vasopressin V2 receptor [3], 100 nM on Vasopressin V2 receptor [4], greater than 10000 nM on Vasopressin V1 receptor [5] and greater than 10000 nM at Vasopressin V1 receptor [6].
As to `CCN(CC)C1CCN(C(=O)CCCOc2cc(C(=O)N3CCCCc4sccc43)ccc2NC(=O)c2ccccc2-c2ccccc2)CC1`, the ED50 in the test on Rattus norvegicus [1] worked out at 0.01 mg/kg. The Urine volume in the test on Rattus norvegicus [2] was determined as 18 ml 4hr-1. Further, the IC50 on Vasopressin V2 receptor [3] stood at 9 nM; at Vasopressin V2 receptor [4] it was 6 nM; on Vasopressin V1 receptor [5] it was 4 nM; on Vasopressin V1 receptor [6], 4 nM.
As to `O=C(Nc1ccc(C(=O)N2CCCCc3sccc32)cc1OCCCC(=O)N1CCC(N2CCCCC2)CC1)c1ccccc1-c1ccccc1`, the ED50 with Rattus norvegicus [1] is 0.03 mg/kg. The molecule also returned a Urine volume with Rattus norvegicus [2] of 8 ml 4hr-1. Moreover, the IC50 was 30 nM on Vasopressin V2 receptor [3], 20 nM at Vasopressin V2 receptor [4], 10 nM on Vasopressin V1 receptor [5] and 20 nM at Vasopressin V1 receptor [6].
With `CN1CCN(CCCCOc2cc(C(=O)N3CCCCc4sccc43)ccc2NC(=O)c2ccccc2-c2ccccc2)CC1`, the ED50 in the test with Rattus norvegicus [1] is less than 0.01 mg/kg. Besides, the Urine volume with Rattus norvegicus [2] is listed as 16.9 ml 4hr-1. Besides, the IC50 at Vasopressin V2 receptor [3] amounted to 1 nM; on Vasopressin V2 receptor [4], 7 nM; on Vasopressin V1 receptor [5] it was 5 nM; on Vasopressin V1 receptor [6], 3 nM.
Regarding `CN1CCCN(C(=O)CCCOc2cc(C(=O)N3CCCCc4sccc43)ccc2NC(=O)c2ccccc2-c2ccccc2)CC1`, the ED50 with Rattus norvegicus [1] was 0.008 mg/kg. This molecule yielded a Urine volume in the test with Rattus norvegicus [2] of 19.1 ml 4hr-1. The concentration for half-maximal inhibition (IC50) on Vasopressin V2 receptor [3] stood at 10 nM; at Vasopressin V2 receptor [4], 3 nM; at Vasopressin V1 receptor [5] it was 50 nM; at Vasopressin V1 receptor [6] it was 20 nM.
For the molecule `O=C(Nc1ccc(C(=O)N2CCCCc3sccc32)cc1O)c1ccccc1-c1ccccc1`, the ED50 in the test with Rattus norvegicus [1] amounted to 0.04 mg/kg. Moreover, the Urine volume with Rattus norvegicus [2] came to 2.3 ml 4hr-1. In addition, the half-inhibitory concentration (IC50) on Vasopressin V2 receptor [3] was less than 10 nM; at Vasopressin V2 receptor [4] it was less than 10 nM; on Vasopressin V1 receptor [5], 60 nM; on Vasopressin V1 receptor [6], 200 nM.
Take `CN1CCCN(CCCOc2cc(C(=O)N3CCCCc4sccc43)ccc2NC(=O)c2ccccc2-c2ccccc2)CC1`: the ED50 in the test with Rattus norvegicus [1] was 0.03 mg/kg. This molecule also had a Urine volume in the test with Rattus norvegicus [2] of 18.3 ml 4hr-1. The IC50 was 2 nM on Vasopressin V2 receptor [3], less than 1 nM at Vasopressin V2 receptor [4], less than 1 nM at Vasopressin V1 receptor [5] and 2 nM at Vasopressin V1 receptor [6].
Turning to `CN1CCN(C(=O)CCCOc2cc(C(=O)N3CCCCc4sccc43)ccc2NC(=O)c2ccccc2-c2ccccc2)CC1`, the ED50 with Rattus norvegicus [1] stood at 0.03 mg/kg. In addition, the Urine volume in the test with Rattus norvegicus [2] was determined as 17.6 ml 4hr-1. For the same molecule, the IC50 at Vasopressin V2 receptor [3] was determined as 6 nM; at Vasopressin V2 receptor [4], 1 nM; at Vasopressin V1 receptor [5], 10 nM; on Vasopressin V1 receptor [6] it was 20 nM.
In the case of `CN(C)C1CCN(C(=O)CCCOc2cc(C(=O)N3CCCCc4sccc43)ccc2NC(=O)c2ccccc2-c2ccccc2)CC1`, in the test on Rattus norvegicus [1], the ED50 came out at 0.005 mg/kg. The Urine volume in the test on Rattus norvegicus [2] turned out to be 22 ml 4hr-1. For the same molecule, the IC50 at Vasopressin V2 receptor [3] was 20 nM; at Vasopressin V2 receptor [4], 3 nM; at Vasopressin V1 receptor [5], 3 nM; on Vasopressin V1 receptor [6] it was 6 nM.
Turning to `CN(C)CCN1CCCN(C(=O)c2ccc(NC(=O)c3ccccc3-c3ccccc3)cc2)c2ccsc21`, the ED50 in the test on Rattus norvegicus [1] is 0.31 mg/kg. The molecule further displayed a Urine volume with Rattus norvegicus [2] of 6.7 ml 4hr-1. Moreover, the IC50 at Vasopressin V2 receptor [3] worked out at 80 nM; on Vasopressin V2 receptor [4] it was 20 nM; at Vasopressin V1 receptor [5], 400 nM; on Vasopressin V1 receptor [6], 300 nM.
